Published values pooled from the literature.
Compare with care: the assays were run in different laboratories.
Target: Casein kinase I isoform gamma-1 (CSNK1G1, Homo sapiens, UniProt Q9HCP0)

COc1cc(Cl)c(C(=O)N[C@@H](CN[C@H]2CC[C@@H](N)CC2)Cc2ccc(C#N)cc2)cc1-c1ccc(CN[C@H](C)c2ccc(C)cc2)o1 has a remaining activity of 87% (enzyme activity, inhibitor; 1 µM).
The remaining activity of Cc1cnc(NC2CCOCC2)nc1-n1cnc(C(=O)NC(CN)c2cc(F)cc(Cl)c2)c1 (centres unmarked) is reported as 66% (enzyme activity, inhibitor, radiometric; 1 µM).
CNC(=O)c1cc(Oc2ccc(NC(=O)Nc3ccc(Cl)c(C(F)(F)F)c3)cc2)ccn1 has an inhibition of -16% (enzyme activity, inhibitor; 0.3 µM).
The inhibition of CN1CC(Oc2cnc(C#N)cc2-c2ccn3nc(NC(=O)C4CC4)cc3c2)C1 is reported as -3% (enzyme activity, inhibitor; 1 µM).
CC(C)(C)c1nc2c(s1)c1nc(N)ncc1c1ccc(NS(=O)(=O)c3c(F)cccc3F)c(F)c12 has a remaining activity of 63% (enzyme activity, inhibitor, radiometric; 1 µM).
With CCCS(=O)(=O)Nc1ccc(F)c(C(=O)c2c[nH]c3ncc(-c4ccc(Cl)cc4)cc23)c1F the inhibition was under 10% (enzyme activity, inhibitor; 1 µM).
The remaining signal of N#CCCc1ccc2c(c1)-c1[nH]c3ccc([N+](=O)[O-])cc3c1CC(=O)N2 is reported as 81.6% (cell-free assay; 0.5 µM).
With COc1cc2ncnc(Nc3ccc(Oc4ccccc4)c(C)c3C)c2cc1OC the inhibition was 0% (enzyme activity, inhibitor; 1 µM).
With CCS(=O)(=O)c1cc2cc(C[C@@](O)(CC(C)(C)c3ccc(F)cc3C(N)=O)C(F)(F)F)[nH]c2cn1 the remaining binding was 100% (cell-free assay, competition with immobilised ligand; 1 µM).
C[C@@H]1CCN(C(=O)CC#N)C[C@@H]1N(C)c1ncnc2[nH]ccc12 gave a remaining signal of 101% (cell-free assay, inhibitor; 0.5 µM).
For Cc1nc(N2CC[C@@H](O)C2)ncc1-c1cc(C(F)(F)F)cc2[nH]ncc12, the remaining binding was 78% (cell-free assay, competition with immobilised ligand; 1 µM).
Cc1ccc(Nc2nccc(N(C)c3ccc4c(C)n(C)nc4c3)n2)cc1S(N)(=O)=O gave an inhibition of -8% (enzyme activity, inhibitor; 10 µM).
The remaining binding of Cn1nc(C(F)(F)F)cc1-c1cnc(N2CCc3cc(S(=O)(=O)Nc4c(F)cc(Cl)cc4F)cc(N4CCCC4=O)c32)nc1 is reported as 100% (cell-free assay, competition with immobilised ligand; 1 µM).
For O=C1Nc2ccc(Cl)cc2C1=Cc1cc(Cl)c(O)c(Cl)c1, the remaining signal was 89% (cell-free assay; 0.5 µM).
CNC(=O)c1ccc(Nc2ncc(C(F)(F)F)c(NCc3nccnc3N(C)S(C)(=O)=O)n2)cc1 has a remaining binding of 82% (cell-free assay, competition with immobilised ligand; 0.1 µM).
For Cc1ccc(NC(=O)c2ccc(C)c(C(F)(F)F)c2)cc1C#Cc1nn(C2CCC(O)CC2)c2ncnc(N)c12 (centres unmarked), the remaining signal was 83% (cell-free assay; 10 µM).
For CCc1ccccc1C(=O)Nc1n[nH]c2c(C)c(F)c(C3C(C#N)=C(C)N(C)C(C)=C3C#N)cc12, the remaining binding was 95% (cell-free assay, competition with immobilised ligand; 1 µM).
The activity vs control of CC(C)c1ccc(NC(=O)c2cccs2)c(-c2nc3ccccc3[nH]c2=O)c1 is reported as 102% (enzyme activity, inhibitor; 1 µM).
CS(=O)(=O)N1CCCC(NC(=O)[C@H](CCC2CCCCC2)NC(=O)c2ccc(CNC(=O)c3cnc4ccccn34)cc2)C1 (some centres unmarked) has a remaining binding of 100% (cell-free assay, competition with immobilised ligand; 0.1 µM).
O=C(Nc1cnn(-c2csc(C(=O)NC3COC3)c2)c1)Nc1ccccc1Cl gave a remaining activity of 99% (enzyme activity, inhibitor; 5 µM).
